{"source": "ChEMBL document CHEMBL3232847", "about": "“Discovery of 6-phenylpyrimido[4,5-b][1,4]oxazines as potent and selective acyl CoA:diacylglycerol acyltransferase 1 (DGAT1) inhibitors with in vivo efficacy in rodents” (J Med Chem, 2014)", "key": {"[1]": {"test": "Oral bioavailability in beagle dog at 2 mg/kg", "type": "ADME, organism-based, Canis lupus familiaris", "conditions": "in vivo"}, "[2]": {"test": "Oral bioavailability in Sprague-Dawley rat at 5 mg/kg", "type": "ADME, organism-based", "conditions": "in vivo"}, "[3]": {"test": "Volume of distribution at steady state in cynomolgus monkey at 0.5 mg/kg, iv", "type": "ADME, organism-based, Macaca fascicularis", "design": "dose 0.5 mg/kg, route intravenous", "conditions": "in vivo, read-out: Vdss"}, "[4]": {"test": "AUC in cynomolgus monkey at 10 mg/kg/day, po qd", "type": "ADME, organism-based, Macaca fascicularis", "design": "route oral", "conditions": "plasma", "outline": "(§1)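 Cynomolgus monkeys dosed orally once daily at 10 or 30 mg/kg for 21 days in a multiple-dose toxicity study. Plasma AUC was reported, with ALT/AST levels, QTc intervals and clinical and histopathological findings monitored.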"}, "[5]": {"test": "AUC in Sprague-Dawley rat at 5 mg/kg, po", "type": "ADME, organism-based", "design": "dose 5 mg/kg, route oral", "conditions": "plasma"}, "[6]": {"test": "Volume of distribution at steady state in Sprague-Dawley rat at 0.7 mg/kg, iv", "type": "ADME, organism-based", "design": "dose 0.7 mg/kg, route intravenous", "conditions": "in vivo, read-out: Vdss"}, "[7]": {"target": "T1, Diacylglycerol O-acyltransferase 2 (Homo sapiens, UniProt Q96PD7)", "T1 sequence (Q96PD7 whole entry)": "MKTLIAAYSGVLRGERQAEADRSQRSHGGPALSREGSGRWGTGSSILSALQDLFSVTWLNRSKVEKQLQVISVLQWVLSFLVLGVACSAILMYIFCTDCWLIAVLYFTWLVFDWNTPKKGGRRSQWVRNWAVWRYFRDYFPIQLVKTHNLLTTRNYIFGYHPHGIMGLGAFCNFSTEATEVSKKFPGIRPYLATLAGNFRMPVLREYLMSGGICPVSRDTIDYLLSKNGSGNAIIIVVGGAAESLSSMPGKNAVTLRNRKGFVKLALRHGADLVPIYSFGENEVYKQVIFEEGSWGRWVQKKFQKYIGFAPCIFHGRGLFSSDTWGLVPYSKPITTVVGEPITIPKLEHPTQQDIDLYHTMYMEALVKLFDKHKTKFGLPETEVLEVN", "test": "Inhibition of human liver flag-tagged DGAT2 expressed in baculovirus infected insect cells after 2 hrs by SPA"}, "[8]": {"test": "AUC in cynomolgus monkey at 30 mg/kg/day, po qd", "type": "ADME, organism-based, Macaca fascicularis", "design": "route oral", "conditions": "plasma", "outline": "as §1"}, "[9]": {"system": "Cynomolgus monkey", "test": "Toxicity in cynomolgus monkey assessed as elevation of AST level at 10 to 30 mg/kg/day, po qd by 21-day multiple-dose toxicity study relative to control", "type": "organism-based, Macaca fascicularis", "design": "route oral", "conditions": "in vivo", "outline": "(§2)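 Cynomolgus monkeys were dosed po once daily at 10 and 30 mg/kg for 21 days. ALT and AST levels, QTc intervals, and clinical and histopathological findings were assessed, and plasma AUC was recorded for each dose.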"}, "[10]": {"test": "AUC in cynomolgus monkey at 5 mg/kg, po", "type": "ADME, organism-based, Macaca fascicularis", "design": "dose 5 mg/kg, route oral", "conditions": "plasma"}, "[11]": {"system": "Cynomolgus monkey", "test": "Toxicity in cynomolgus monkey assessed as elevation of prolongation of QTc interval at 10 to 30 mg/kg/day, po qd by 21-day multiple-dose toxicity study relative to control", "type": "organism-based, Macaca fascicularis", "design": "route oral", "conditions": "in vivo", "outline": "as §2"}, "[12]": {"test": "Inhibition of rat small intestine microsomal MGAT by TLC technique in presence of monoacylglycerol and [14C] palmitoyl CoA", "type": "microsomes"}, "[13]": {"test": "Inhibition of mouse liver microsomal GPAT by TLC technique in presence of glycerol-3-phosphate and [14C] palmitoyl CoA"}, "[14]": {"test": "AUC in Sprague-Dawley rat at 10 mg/kg, po qd", "type": "ADME, organism-based", "design": "dose 10 mg/kg, route oral", "conditions": "plasma", "outline": "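Sprague-Dawley rats dosed orally once daily for 14 days in a multiple-dose toxicity study at 10, 30 or 100 mg/kg. Plasma exposure was reported as AUC, and clinical and histopathological findings were recorded.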"}, "[15]": {"target": "T2, Sterol O-acyltransferase 2 (Homo sapiens, UniProt O75908)", "T2 sequence (O75908 whole entry)": "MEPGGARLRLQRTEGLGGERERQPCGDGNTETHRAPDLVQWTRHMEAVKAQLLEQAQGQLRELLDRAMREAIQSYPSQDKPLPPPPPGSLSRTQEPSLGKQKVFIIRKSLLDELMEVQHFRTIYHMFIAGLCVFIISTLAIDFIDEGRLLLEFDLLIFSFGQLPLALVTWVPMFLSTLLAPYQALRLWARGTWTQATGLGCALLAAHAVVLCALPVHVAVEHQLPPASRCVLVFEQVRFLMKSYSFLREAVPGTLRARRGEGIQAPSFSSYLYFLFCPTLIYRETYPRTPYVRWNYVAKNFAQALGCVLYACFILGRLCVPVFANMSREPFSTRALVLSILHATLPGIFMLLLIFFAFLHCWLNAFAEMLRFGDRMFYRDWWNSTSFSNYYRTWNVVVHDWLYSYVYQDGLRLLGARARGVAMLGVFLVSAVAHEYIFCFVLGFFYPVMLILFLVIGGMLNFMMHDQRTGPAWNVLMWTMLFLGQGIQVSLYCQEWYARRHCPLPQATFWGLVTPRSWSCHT", "test": "Inhibition of human full-length flag-tagged ACAT2 expressed in baculovirus infected insect cells using [14C]palmitoyl CoA as substrate after 10 mins by scintillation counting"}, "[16]": {"system": "Rattus norvegicus", "test": "Reduction in plasma triglyceride level in Sprague-Dawley rat at 0.3 mg/kg, po treated 30 mins prior to olive oil administration measured 3 hrs post olive oil administration relative to vehicle-treated control", "type": "functional", "design": "scale not given: the % may be the effect or the level left", "outline": "(§3)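 Animals received vehicle or compound by oral gavage, then olive oil (5 mL/kg) by oral gavage 30 min later. Plasma triglycerides were measured before dosing and 3 h after the oil. The read-out was the change in TG from pre-dose, compared with vehicle-treated animals.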"}, "[17]": {"organism": "Rattus norvegicus", "test": "Inhibition of rat small intestine microsomal MGAT up to 10 uM by TLC technique in presence of monoacylglycerol and [14C] palmitoyl CoA", "type": "microsomes"}, "[18]": {"target": "Voltage-gated inwardly rectifying potassium channel KCNH2 (Homo sapiens, UniProt Q12809)", "sequence (Q12809 whole entry)": "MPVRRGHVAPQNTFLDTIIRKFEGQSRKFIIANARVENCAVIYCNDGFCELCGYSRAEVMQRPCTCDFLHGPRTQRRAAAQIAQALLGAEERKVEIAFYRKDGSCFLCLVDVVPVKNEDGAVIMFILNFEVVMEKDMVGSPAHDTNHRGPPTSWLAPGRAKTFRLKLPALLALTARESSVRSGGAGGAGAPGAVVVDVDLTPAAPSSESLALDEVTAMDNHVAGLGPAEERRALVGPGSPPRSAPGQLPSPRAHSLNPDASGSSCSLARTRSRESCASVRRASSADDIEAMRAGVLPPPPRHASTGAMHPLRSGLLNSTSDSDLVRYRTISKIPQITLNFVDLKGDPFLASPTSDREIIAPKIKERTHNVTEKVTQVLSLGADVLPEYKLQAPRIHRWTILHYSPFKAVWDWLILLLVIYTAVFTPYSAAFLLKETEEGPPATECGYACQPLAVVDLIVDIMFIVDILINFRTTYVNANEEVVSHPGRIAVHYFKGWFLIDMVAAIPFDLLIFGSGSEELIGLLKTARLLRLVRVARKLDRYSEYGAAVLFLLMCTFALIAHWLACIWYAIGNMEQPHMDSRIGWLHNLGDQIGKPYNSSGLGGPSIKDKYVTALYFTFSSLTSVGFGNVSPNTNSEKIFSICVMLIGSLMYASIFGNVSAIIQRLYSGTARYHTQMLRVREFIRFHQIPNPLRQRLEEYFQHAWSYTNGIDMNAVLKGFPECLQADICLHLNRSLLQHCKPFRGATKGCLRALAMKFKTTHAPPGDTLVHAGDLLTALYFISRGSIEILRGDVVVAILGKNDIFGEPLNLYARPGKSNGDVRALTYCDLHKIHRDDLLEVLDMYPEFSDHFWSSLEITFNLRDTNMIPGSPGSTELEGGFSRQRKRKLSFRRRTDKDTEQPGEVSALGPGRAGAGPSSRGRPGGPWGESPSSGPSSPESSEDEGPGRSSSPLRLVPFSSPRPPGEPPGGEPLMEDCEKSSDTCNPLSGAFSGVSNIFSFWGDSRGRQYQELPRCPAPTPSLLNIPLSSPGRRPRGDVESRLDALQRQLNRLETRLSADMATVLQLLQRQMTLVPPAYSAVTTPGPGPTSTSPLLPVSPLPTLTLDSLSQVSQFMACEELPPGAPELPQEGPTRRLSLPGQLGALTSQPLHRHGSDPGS", "test": "Inhibition of human ERG by patch clamp assay"}, "[19]": {"test": "AUC in Sprague-Dawley rat at 2 mg/kg, po", "type": "ADME, organism-based", "design": "dose 2 mg/kg, route oral", "conditions": "plasma"}, "[20]": {"system": "Rattus norvegicus", "test": "Toxicity in Sprague-Dawley rat assessed as change in clinical parameters at 30 mg/kg, po by 14-day multiple-dose toxicity study", "type": "organism-based", "design": "dose 30 mg/kg, route oral", "conditions": "in vivo", "outline": "(§4)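 Sprague−Dawley rats were dosed po once daily for 14 days. Clinical and histopathological findings were assessed, and plasma AUC was recorded for each dose.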"}, "[21]": {"system": "Rattus norvegicus", "test": "Reduction in plasma triglyceride level in Sprague-Dawley rat at 1 mg/kg, po treated 30 mins prior to olive oil administration measured 3 hrs post olive oil administration relative to vehicle-treated control", "type": "functional", "design": "scale not given: the % may be the effect or the level left", "outline": "as §3"}, "[22]": {"test": "Clearance in rhesus monkey at 0.2 mg/kg, iv", "type": "ADME, organism-based, Macaca mulatta", "design": "dose 0.2 mg/kg, route intravenous", "conditions": "in vivo"}, "[23]": {"target": "T3, Sterol O-acyltransferase 2 (Homo sapiens) (UniProt O75908)", "T3 sequence (whole entry)": "T2 sequence (O75908 whole entry)", "test": "Inhibition of human full-length flag-tagged ACAT2 expressed in baculovirus infected insect cells using [14C]palmitoyl CoA as substrate up to 10 uM after 10 mins by scintillation counting"}, "[24]": {"test": "Oral bioavailability in Sprague-Dawley rat at 2 mg/kg", "type": "ADME, organism-based", "conditions": "in vivo"}, "[25]": {"system": "Rattus norvegicus", "test": "Reduction in plasma triglyceride level in Sprague-Dawley rat at 0.1 mg/kg, po treated 30 mins prior to olive oil administration measured 3 hrs post olive oil administration relative to vehicle-treated control", "type": "functional", "design": "scale not given: the % may be the effect or the level left", "outline": "as §3"}, "[26]": {"test": "Half life in rhesus monkey at 0.2 mg/kg, iv", "type": "ADME, organism-based, Macaca mulatta", "design": "dose 0.2 mg/kg, route intravenous", "conditions": "in vivo"}, "[27]": {"test": "Oral Bioavailability in CD1 mouse at 2 mg/kg", "type": "ADME, organism-based", "conditions": "in vivo"}, "[28]": {"system": "Rattus norvegicus", "test": "Toxicity in Sprague-Dawley rat assessed as sebaceous gland atrophy at 100 mg/kg, po by 14-day multiple-dose toxicity study", "type": "organism-based", "design": "dose 100 mg/kg, route oral", "conditions": "in vivo", "outline": "as §4"}, "[29]": {"organism": "Mus musculus", "test": "Inhibition of mouse liver microsomal GPAT up to 10 uM by TLC technique in presence of glycerol-3-phosphate and [14C] palmitoyl CoA"}}, "note": "Calls of active or inactive are those of the source. No cut-off for these calls is given here."}
{"smiles": "CC1(C)Oc2nc(C(F)(F)F)nc(N)c2N=C1c1ccc2c(c1)CC[C@]21CC[C@@H](CC(=O)O)CC1", "values": [{"measurement": "bioavailability", "setting": "[1]", "result": 22, "unit": "%"}, {"measurement": "bioavailability", "setting": "[2]", "result": 98, "unit": "%"}, {"measurement": "Vd", "setting": "[3]", "result": 0.44, "unit": "L/kg"}, {"measurement": "AUC", "setting": "[4]", "result": 607, "unit": "µM·h"}, {"measurement": "AUC", "setting": "[5]", "result": 22900, "unit": "ng·h/mL"}, {"measurement": "Vd", "setting": "[6]", "result": 1.1, "unit": "L/kg"}, {"measurement": "IC50", "setting": "[7]", "result": "> 10", "unit": "µM"}, {"measurement": "AUC", "setting": "[8]", "result": 2560, "unit": "µM·h"}, {"measurement": "Activity", "setting": "[9]", "result": "Non-toxic"}, {"measurement": "AUC", "setting": "[10]", "result": 252000, "unit": "ng·h/mL"}, {"measurement": "Activity", "setting": "[11]", "result": "Non-toxic"}, {"measurement": "IC50", "setting": "[12]", "result": "> 10", "unit": "µM"}, {"measurement": "IC50", "setting": "[13]", "result": "> 10", "unit": "µM"}, {"measurement": "AUC", "setting": "[14]", "result": 11, "unit": "µM·h"}, {"measurement": "IC50", "setting": "[15]", "result": "> 10", "unit": "µM"}]}
{"smiles": "CC1(C)Oc2ncnc(N)c2N=C1c1ccc([C@H]2CC[C@H](CC(=O)O)CC2)cc1", "values": [{"measurement": "Activity", "setting": "[16]", "result": 88, "unit": "%"}, {"measurement": "inhibition", "setting": "[17]", "result": "inactive"}, {"measurement": "IC50", "setting": "[18]", "result": "> 10", "unit": "µM"}, {"measurement": "AUC", "setting": "[19]", "result": 1010, "unit": "ng·h/mL"}, {"measurement": "Activity", "setting": "[20]", "result": "Non-toxic"}, {"measurement": "Activity", "setting": "[21]", "result": 110, "unit": "%"}, {"measurement": "clearance", "setting": "[22]", "result": 3.67, "unit": "mL/min/kg"}, {"measurement": "inhibition", "setting": "[23]", "result": "inactive"}, {"measurement": "bioavailability", "setting": "[24]", "result": 30, "unit": "%"}, {"measurement": "Activity", "setting": "[25]", "result": 68, "unit": "%"}, {"measurement": "half-life", "setting": "[26]", "result": 1.8, "unit": "h"}, {"measurement": "bioavailability", "setting": "[27]", "result": 40, "unit": "%"}, {"measurement": "Activity", "setting": "[28]", "result": "Toxic"}, {"measurement": "inhibition", "setting": "[29]", "result": "inactive"}]}
